zVAD death inh: blocks zVAD induced death of L929 cells | L929 zVAD necroptosis rescue, ATP luminescence, 24 h; with zVAD 60 µM | viability rescue, % at 10 µM | hit rate 0.38% among 220,000 | AID 1377;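 active means activation, scaled between plate controls, above about 75%, limit read from the data; inactive means activation under that limit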
TNF necrop inh: blocks TNF-alpha induced death of Jurkat FADD-/- cells; hit rate 0.068% among 220,000; Jurkat FADD-/- TNF necroptosis rescue, ATP luminescence, 24 h; 0 = TNF only, 100 = no-TNF cells; AID 463075; activation (protection from cell death), % at 10 µM;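 active means activation, meaning protection from cell death, of at least 50% relative to plate controls; inactive means activation below 50%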;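 further: necroptosis triggered by 40 ng/mL TNF-alpha added together with compound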
Autophagy HCS: modulators of autophagy; MEF GFP-LC3 puncta imaging; test concentration mostly 10 µM; calls only at 10 µM (by protocol); hit rate 0.98% among 190,000; AID 463193;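 active means percentage of spot-positive cells more than 3 SD above its plate mean, without a fluorescence outlier flag or 80% toxicity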
Mdm2 ligase inh: inhibitors of human Mdm2 E3 ubiquitin ligase; AID 1230; cell-based MDM2 ubiquitination luciferase reporter, 2 h; 0 = plate control, 100 = twice control, blank-subtracted; Q00987; signal enhancement, % at 5 µM; hit rate 0.11% among 210,000;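 active means signal enhancement of 30% or more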;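 further: luminescence tracks abundance of the self-degrading MDM2-luciferase fusion protein; higher signal means inhibition of MDM2 E3 ligase activity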
Target sequence (Q00987 whole entry, looked up, the tested form may be a part): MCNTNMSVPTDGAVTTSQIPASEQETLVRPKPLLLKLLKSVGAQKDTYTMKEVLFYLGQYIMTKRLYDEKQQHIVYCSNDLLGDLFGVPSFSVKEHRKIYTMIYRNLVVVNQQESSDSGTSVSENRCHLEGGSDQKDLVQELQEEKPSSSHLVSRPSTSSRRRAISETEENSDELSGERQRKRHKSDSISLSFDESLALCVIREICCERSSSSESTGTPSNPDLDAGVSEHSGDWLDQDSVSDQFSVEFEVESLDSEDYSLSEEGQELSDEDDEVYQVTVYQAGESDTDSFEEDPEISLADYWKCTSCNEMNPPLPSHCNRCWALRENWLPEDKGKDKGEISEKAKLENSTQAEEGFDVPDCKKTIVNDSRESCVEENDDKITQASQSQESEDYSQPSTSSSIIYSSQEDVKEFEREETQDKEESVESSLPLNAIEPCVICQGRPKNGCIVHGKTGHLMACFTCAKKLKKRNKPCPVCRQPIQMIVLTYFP
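Buffer or medium: Cells held in DMEM | Assay system: Stable mammalian line carrying autodegrading MDM2–luciferase fusion reporter | Quantity: 2000 cells/well | Times: 4 h settle plus 2 h compound, 37 °C | Doses: One concentration, 5 µM, with 0.2% DMSO | Technique: Luminescence with SteadyLite reagent, 15 min at room temperature | Benchmarks: Plate controls and plate blanks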
Dynein cargo inh: dynein cargo transport inhibition. 3617.4 mouse cells, GR-EGFP nuclear translocation imaging; test concentration mostly 20 µM; stimulated with dexamethasone, 1 µM; hits give low values. z-score, hits read low. hit rate 0.47% among 220,000. AID 1381;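 active means plate z-score of nuclear minus cytoplasmic receptor signal below a set negative limit, without overly bright fluorescence or cell loss, cut at about -3.5 in these data, passing the limit was not always enough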;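 further: z-score of nuclear minus cytoplasmic ring GR-EGFP intensity difference per well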
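Buffer or medium: tet-free medium with charcoal-stripped serum / Also added: dexamethasone agonist, 1.0 µM final, for 30 min / Timing: induction 48 h, compound 1 h, agonist 30 min / Measured by: high-content fluorescence imaging after fixation / Read-out: nuclear-to-cytoplasmic GR-EGFP distribution per well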
Large screens that a line does not name were inactive. An excerpt weighted towards active compounds, which were near 1.8% of everything screened.

Clc1ccc(C2=C3CCCCn4c(-c5ccccc5)c[n+](c43)C2)cc1	Autophagy HCS active
COc1ccc(-c2ccc(/C=N/NC(=O)c3cccnc3)o2)c([N+](=O)[O-])c1	Autophagy HCS active
O=C(Nc1ccc(Br)cc1)c1cccc(N2C(=O)C3C4CCC(C4)C3C2=O)c1 (stereo unspecified)	none
COc1cc(C2C(C(=O)OC(C)C)=C(C)Nc3ncnn32)cc(OC)c1OC (stereo unspecified)	Autophagy HCS active
COc1ccc(-c2cc(C(F)(F)F)c(C#N)c(SCC(=O)Nc3nc(C)co3)n2)cc1	Autophagy HCS active
CCCn1nnc(NC(=O)c2cccc(OCC(C)C)c2)n1	none
Cc1cc2c3ccccc3ncn2n1	none (no result: Autophagy HCS)
O=[N+]([O-])c1ccc(NCc2ccc(Cl)cc2)nc1	none (no result: Autophagy HCS)
Cc1ccc(Cl)c(NC(=O)COC(=O)c2ccccc2C(=O)c2ccc(Cl)c([N+](=O)[O-])c2)c1Cl	Autophagy HCS active
CCc1cc[n+](-c2nc3ccccc3nc2[N-]S(=O)(=O)c2ccc(Br)s2)cc1	Autophagy HCS active
CCCCCCCCNc1nc(Cl)nc(NCCN2CCOCC2)n1	Autophagy HCS active
CCCCOc1ccc(Br)cc1/C(C)=N/NC1=NCCN1	Autophagy HCS active
O=C(c1cc2cc([N+](=O)[O-])ccc2oc1=O)N1CCN(c2ncccn2)CC1	Autophagy HCS active
O=C(O)CC1CCS(=O)(=O)C1 (stereo unspecified)	none
CCC(=O)N1CCN(c2ccc(NC(=O)c3cc4ccccc4o3)cc2Cl)CC1	none
Cc1ccc(Cn2ncc(Cl)c(Cl)c2=O)cc1	none
COc1cc(OC)cc(C(=O)Nc2ccc(-c3nc4ccccc4o3)cc2)c1	Autophagy HCS active
CCCC(c1nnnn1CS(=O)(=O)c1ccc(C)cc1)N1CCN(CC)CC1 (stereo unspecified)	none
CC(C)(C)c1cc(CSC(=S)NC2CCS(=O)(=O)C2)c(Br)c(C(C)(C)C)c1 (stereo unspecified)	none
Cn1/c(=N/N=C/c2ccccn2)sc2ccccc21	none
COc1ccc(OCCCn2cc(/C=C3/C(=N)N4C=C(C)SC4=NC3=O)c3ccccc32)cc1	Autophagy HCS active
OC(COC(c1ccc(Cl)cc1)c1ccc(Cl)cc1)CN1CCCC1 (stereo unspecified)	Autophagy HCS active
C/C(=N\NC1=NCCN1)c1ccc(N)c([N+](=O)[O-])c1	none (no result: Autophagy HCS)
O=C(CN1C(=O)C2CCCCC2C1=O)OCC(=O)c1ccc(Cl)s1 (stereo unspecified)	none
CC1(C)CC(NC(=O)c2c(N)no[n+]2[O-])CC(C)(C)N1	none
COc1ccc(-c2cc(-c3ccccc3)c(C#N)c(S(C)=O)n2)cc1 (stereo unspecified)	Autophagy HCS active
O=c1c2c3c(sc2nc2n1CCC2)CCCCC3	Autophagy HCS active
CCCN1C/C(=C/c2cccc([N+](=O)[O-])c2)C(=O)/C(=C/c2cccc([N+](=O)[O-])c2)C1	Autophagy HCS active, Dynein cargo inh -6.3
CC1CCCN(c2ccc(C(=O)Nc3cccnc3)cc2[N+](=O)[O-])C1 (stereo unspecified)	none
CN(C)C(CNC(=S)Nc1cccc(Cl)c1)c1ccccc1 (stereo unspecified)	none
COc1cc(N2CCCC2)c(OC)cc1/C=C(/C#N)c1ccc(F)cc1	Autophagy HCS active
CCC(NC(=O)Nc1nnc(C(F)(F)F)s1)(C(F)(F)F)C(F)(F)F	Autophagy HCS active
COc1ccc(NC(=O)CN2CCC(C)CC2)c([N+](=O)[O-])c1	none
CCN(CC)CC(=O)n1c2c(c3ccccc31)CCCC2	none
CCCCCCCC(=O)Nc1ccc(C(=O)N/N=C/c2cccc([N+](=O)[O-])c2)cc1	Autophagy HCS active
C=CCN(CC=C)C(=O)Nc1cc(OC)ccc1OC	none (no result: Autophagy HCS)
COc1ccc(Cn2c(=O)[nH]c3cc(C(=O)NC4CCCC4)ccc3c2=O)cc1	Autophagy HCS active
Cc1nn(C(=O)Cn2cc([N+](=O)[O-])cn2)c(C)c1Cl	none
CCCNc1c(F)c(F)c2c(C)c3ccccc3nc2c1F	Autophagy HCS active
COc1cccc(/C=N/NC(=S)Nc2cccnc2)c1	Autophagy HCS active
O=C(NCCc1ccc(Cl)cc1)c1ccc2nc[nH]c2c1	none
COc1ccc(-c2nc3cc(NC(=O)Cc4ccc(OC)c(OC)c4)ccc3o2)cc1	zVAD death inh 89
COc1cc(C(=O)Nc2ccccc2C2COC(=O)C2=N)cc(OC)c1OC (stereo unspecified)	Autophagy HCS active
CC(C(=O)NCCc1ccc(F)cc1)N1CCN(Cc2ccccc2)CC1 (stereo unspecified)	none
Cc1ccc(-n2cc(CN3CCN(C(=O)c4ncn[nH]4)CC3)c(-c3ccc(F)cc3)n2)cc1	none (no result: Autophagy HCS)
Cc1ccc(S(=O)(=O)NNC2CC(=O)N(c3ccc(Br)cc3)C2=O)cc1 (stereo unspecified)	Autophagy HCS active
Cc1cc2nnc(SCC(=O)NCc3cccs3)n2c2ccccc12	Autophagy HCS active
Cc1cc(NC(=O)Nc2cccc(C)c2C)no1	none
Cc1ccc(C2SCCN2C(=O)c2ccc([N+](=O)[O-])cc2)cc1 (stereo unspecified)	TNF necrop inh 51
C/C(=N/NC(=O)c1cc(-c2ccc(Br)s2)[nH]n1)c1ccco1	none
CCC(=O)N1CCN(c2ccc(NC(=S)NC(=O)C(C)C)cc2)CC1	Autophagy HCS active
COc1ccc(NC(C)c2ccccc2)cc1 (stereo unspecified)	TNF necrop inh 51.5
COc1cc(C2C(C#N)=C(N)Oc3cc(O)ccc32)cc(OC)c1OC (stereo unspecified)	Autophagy HCS active
Cc1cc(NCCN2CCOCC2)n2nc(C)c(-c3ccc(Cl)cc3)c2n1	Autophagy HCS active
CCOC(=O)c1c(-c2ccc(C)o2)csc1NC(=O)COC(=O)c1cccs1	none
O=S(=O)(c1cccs1)N1CCN(S(=O)(=O)c2cccs2)CC1	none
COc1ccc(-c2nc(-c3ccc(NC(=O)c4ccc(Br)o4)cc3)no2)cc1OC	none
O=C1NC(=O)C2(COC(c3cccc([N+](=O)[O-])c3)OC2)S1 (stereo unspecified)	none
C=CCSc1nc2ccccc2n1C(=O)/C=C/c1ccc(OC)c(OC)c1	Dynein cargo inh -5.1
COc1ccc(C(=O)N/N=C/c2sc(N3CCOCC3)nc2-c2ccccc2)cc1OC	none
COc1cc(N2CCCC2)c(OC)cc1/C=c1/sc2nc3ccccc3n2c1=O	Autophagy HCS active
Cc1ccc2nc(/C(C#N)=C\c3ccc([N+](=O)[O-])o3)[nH]c2c1	Autophagy HCS active
O=c1/c(=C\c2cccn2-c2ccccc2)sc2nc3ccccc3n12	Autophagy HCS active
COc1ccc(NC(=O)c2ccccc2NC(=O)CSc2ccc(Cl)cc2)cc1	Autophagy HCS active
CC(=O)c1nc(N2C(=O)CC(Cc3cc(C)cc(C)c3)C2=O)sc1C (stereo unspecified)	Autophagy HCS active
CCC(=O)Nc1nonc1-c1nc2ccccc2n1Cc1cccc2ccccc12	Autophagy HCS active
